SENP1 FRET inh: blocks the human SENP1 SUMO protease catalytic domain; 0.21% of 360,000 active; AID 624204; recombinant SENP1 catalytic domain, CyPet-SUMO1-YPet FRET cleavage; Q9P0U3; inhibition, % at 10 µM;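 active = inhibition at least 30% at 10 µM, raw YFP signal under a set limit, fluorescence ratio 0.5 to 1.5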
Target sequence (Q9P0U3 419-644 limits assumed): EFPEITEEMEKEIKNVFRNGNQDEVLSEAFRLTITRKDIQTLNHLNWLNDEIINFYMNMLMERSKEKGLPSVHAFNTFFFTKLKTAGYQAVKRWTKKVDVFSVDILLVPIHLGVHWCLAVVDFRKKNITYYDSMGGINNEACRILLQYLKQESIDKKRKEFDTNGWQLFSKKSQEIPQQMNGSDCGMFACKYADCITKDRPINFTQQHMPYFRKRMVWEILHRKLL
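System: Recombinant human SENP1 catalytic domain, His6-tagged | Incubation: Enzyme reaction for 50 min at room temperature, dark | Medium: Tris pH 8 with BME, BSA, NP40 and catalase | Also added: 25 nM SUMO1 FRET substrate | Compound: 10 µM single point, 0.5% DMSO | Measured by: FRET fluorescence in CFP and YFP emission channels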
Cardio protect: protects H9c2 cardiomyocytes from peroxide injury; protection from H2O2 cell death, % at 20 µM; H2O2 injury protection, ATPLite, 2 h; 0.63% of 360,000 active; AID 588492;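 active = compounds giving at least 50% protection of heart cells from peroxide-induced death in the single-dose screen, raw or plate-pattern-corrected value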
Pemphigus Ab inh: blocks pemphigus antibody binding to human desmoglein-3. 0.48% of 310,000 active. DSG3-coupled beads, scFv-anti-DSG3-GFP binding, flow cytometry; active compounds read low. AID 588358. P32926. binding (percent of control), % at 10 µM;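 active = binding more than 3 SD below its plate's average and above zero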;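 note: hits lower antibody fragment binding to DSG3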
Exocytosis inh: blocks lytic granule exocytosis | TALL-104 LAMP-1 surface exposure, flow cytometry; cells stimulated with thapsigargin and PMA | 0.66% of 360,000 active | inhibition, % at 10 µM | AID 651702;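 active = inhibition above about 55%, limit read from the data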
HNF4A DNA FP: change in binding of human HNF4 alpha to DNA. P41235. 0.3% of 360,000 active. AID 1224865. HNF4a-FITC DNA binding, fluorescence polarization, 1 h. activity change, % at 10 µM; in the data active = activity change above about 30%, passing the limit was not always enough
Myeloid diff MLP: promotes myeloid progenitor differentiation | ER-HoxA9 myeloid progenitors, lysozyme-GFP differentiation, flow cytometry | calls only at 10 µM | 1% of 360,000 active | AID 624256;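 active = normalized GFP-positive differentiation at or above the plate's own cutoff, the solvent-only control mean plus 3 SD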;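 note: cells exposed to compound for four days before flow analysis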
A number is an active result. Rows were chosen to be rich in hits. Some 3% of all compounds tested hit in one or more screens of this group.

How did O=C(NC(=S)Nc1cccc(O)c1)C1CCCCC1 do in these assays?
SENP1 FRET inh: inactive; Cardio protect: inactive; Pemphigus Ab inh: inactive; Exocytosis inh: 62.0; HNF4A DNA FP: inactive; Myeloid diff MLP: inactive

Results for O=C(c1cccnc1)c1ncc(C(F)(F)F)cc1Cl ?
SENP1 FRET inh: inactive; Cardio protect: inactive; Pemphigus Ab inh: inactive; Exocytosis inh: inactive; HNF4A DNA FP: inactive; Myeloid diff MLP: inactive

What do the screens show for `CCOc1ccc(NCc2cc3c(C(C)(C)C)nn(-c4ccccc4)c3[nH]c2=O)cc1`?
SENP1 FRET inh: inactive; Cardio protect: 58.3; Pemphigus Ab inh: inactive; Exocytosis inh: inactive; HNF4A DNA FP: inactive; Myeloid diff MLP: inactive

Results for O=C(O)c1nn(CC(=O)N2CCN(c3ccccc3)CC2)c(=O)c2ccccc12 ?
SENP1 FRET inh: inactive; Cardio protect: 66.3; Pemphigus Ab inh: inactive; Exocytosis inh: inactive; HNF4A DNA FP: inactive; Myeloid diff MLP: inactive

What do the screens show for `O=C(/C=C\c1ccccc1)NCC(=O)N/N=C/c1ccc(O)cc1O`?
SENP1 FRET inh: inactive; Cardio protect: 66; Pemphigus Ab inh: inactive; Exocytosis inh: inactive; HNF4A DNA FP: inactive; Myeloid diff MLP: inactive

How did O=C(Nc1nc(-c2ccccc2)nc2ccccc12)c1ccc(F)cc1 do in these assays?
SENP1 FRET inh: inactive; Cardio protect: inactive; Pemphigus Ab inh: inactive; Exocytosis inh: inactive; HNF4A DNA FP: inactive; Myeloid diff MLP: inactive

What do the screens show for `COc1cccc(-c2c(-c3cc(OC)cc(OC)c3)n(C)c3ccc(-c4cnc(N5CCOCC5)nc4)cc23)c1`?
SENP1 FRET inh: inactive; Cardio protect: inactive; Pemphigus Ab inh: inactive; Exocytosis inh: inactive; HNF4A DNA FP: inactive; Myeloid diff MLP: active

What do the screens show for `O=C(c1nn2c(C(F)(F)F)cc(-c3cccs3)nc2c1Cl)N1CCCc2ccccc21`?
SENP1 FRET inh: inactive; Cardio protect: inactive; Pemphigus Ab inh: inactive; Exocytosis inh: inactive; HNF4A DNA FP: inactive; Myeloid diff MLP: active

How did OC(COc1ccccc1)CN1CCCCCC1 (centres undefined) do in these assays?
SENP1 FRET inh: inactive; Cardio protect: inactive; Pemphigus Ab inh: inactive; Exocytosis inh: inactive; HNF4A DNA FP: inactive; Myeloid diff MLP: inactive

What do the screens show for `CCOC(=O)c1c(C)[nH]c(C)c1C(=O)COC(=O)/C=C/c1cccc(Cl)c1`?
SENP1 FRET inh: inactive; Cardio protect: inactive; Pemphigus Ab inh: inactive; Exocytosis inh: inactive; HNF4A DNA FP: inactive; Myeloid diff MLP: inactive

What do the screens show for `Cc1c(C(=O)Nc2ccc(OCc3ccccc3)cc2)cccc1[N+](=O)[O-]`?
SENP1 FRET inh: inactive; Cardio protect: inactive; Pemphigus Ab inh: 39; Exocytosis inh: inactive; HNF4A DNA FP: inactive; Myeloid diff MLP: inactive

Results for C=CCn1c(O)c(N=Nc2ccccc2O)c2ccccc21 ?
SENP1 FRET inh: inactive; Cardio protect: inactive; Pemphigus Ab inh: inactive; Exocytosis inh: inactive; HNF4A DNA FP: 84; Myeloid diff MLP: inactive

How did Cn1c(/C=C/c2ccc(Cl)cc2)c([N+](=O)[O-])c(=O)n(C)c1=O do in these assays?
SENP1 FRET inh: 34; Cardio protect: inactive; Pemphigus Ab inh: inactive; Exocytosis inh: inactive; HNF4A DNA FP: inactive; Myeloid diff MLP: inconclusive

What do the screens show for `Cc1c(C2Nc3ccccc3C(=O)N2O)cnn1C` (centres undefined)?
SENP1 FRET inh: inactive; Cardio protect: 52.3; Pemphigus Ab inh: inactive; Exocytosis inh: inactive; HNF4A DNA FP: inactive; Myeloid diff MLP: inactive

How did COc1cc(/C=N/Nc2ccccc2)ccc1O do in these assays?
SENP1 FRET inh: inactive; Cardio protect: inactive; Pemphigus Ab inh: inactive; Exocytosis inh: inactive; HNF4A DNA FP: inactive

Results for O=C(CNC(=O)C(c1ccccc1)c1ccccc1)N/N=C\c1cccc(O)c1 ?
SENP1 FRET inh: inactive; Cardio protect: inactive; Pemphigus Ab inh: inactive; Exocytosis inh: inactive; HNF4A DNA FP: inactive; Myeloid diff MLP: inactive

What do the screens show for `CCC(C)(C)NC(=O)C(c1ccco1)N(C(=O)c1csnn1)c1cccc(F)c1` (centres undefined)?
SENP1 FRET inh: inactive; Cardio protect: inactive; Exocytosis inh: inactive; HNF4A DNA FP: inactive; Myeloid diff MLP: active

What do the screens show for `CCOC1=C2[C@H](c3ccccc3)N(S(=O)(=O)c3ccc(C)cc3)C[C@H]2n2c(=O)n(-c3ccccc3)c(=O)n2C1`?
SENP1 FRET inh: inactive; Cardio protect: inactive; Exocytosis inh: inactive; HNF4A DNA FP: inactive; Myeloid diff MLP: inactive

What do the screens show for `COc1ccccc1N1CCN(C(=O)c2ccc3c(c2)CCN3S(C)(=O)=O)CC1`?
SENP1 FRET inh: inactive; Cardio protect: inactive; Pemphigus Ab inh: inactive; Exocytosis inh: inactive; HNF4A DNA FP: inactive; Myeloid diff MLP: inactive
